ChEMBL document CHEMBL2150909, “Imidazo[1,2-a]pyridines: orally active positive allosteric modulators of the metabotropic glutamate 2 receptor” (J Med Chem, 2012)
Activity calls are given as the source filed them. The calls are words filed in the database; no cut-off is given here.

What was measured:
[1] = target: Metabotropic glutamate receptor 2 (Homo sapiens, UniProt Q14416); test: Agonist activity at human mGlu 2 expressed in CHO cells by PAM assay relative to glutamate; format: functional, cell-based
Procedure, shortened: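 The assay measured [35S]GTPγS binding to membranes from CHO cells expressing human mGluR2. Cells were butyrate-stimulated (5 mM, 24 h) before membranes were prepared. Membranes were preincubated for 30 min at 30 °C in HEPES pH 7.4 buffer (NaCl, MgCl2, 50 μM GDP) with compound (0.3 nM–50 μM, 11 concentrations) plus EC25 glutamate. [35S]GTPγS (0.1 nM final) was then added for 30 min at 30 °C. Bound label was collected by filtration and counted. Runs were done at least in triplicate with duplicate points, and a four-parameter logistic fit gave the values.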

[2] = Metabolic stability of human liver microsomes assessed as compound metabolized at 5 uM after 15 mins; format: ADME, Microsome; conditions: read-out: Drug metabolism
Procedure, shortened: (§1)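 Test compound at 5 μM incubated 15 min with rat or human liver microsomes; read-out is percent of compound metabolized.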

[3] = Metabolic stability of Sprague-Dawley rat liver microsomes assessed as compound metabolized at 5 uM after 15 mins; format: ADME, Microsome; conditions: read-out: Drug metabolism; procedure, shortened: as §1
[4] = target: Metabotropic glutamate receptor 1 (Homo sapiens) (UniProt Q13255); test: Agonist activity at human mGlu 1 expressed in HEK293 cells at 10 uM by Ca+2 assay; format: functional, cell-based
Chain of Metabotropic glutamate receptor 1 (Homo sapiens) (Q13255 19-1194 limits assumed): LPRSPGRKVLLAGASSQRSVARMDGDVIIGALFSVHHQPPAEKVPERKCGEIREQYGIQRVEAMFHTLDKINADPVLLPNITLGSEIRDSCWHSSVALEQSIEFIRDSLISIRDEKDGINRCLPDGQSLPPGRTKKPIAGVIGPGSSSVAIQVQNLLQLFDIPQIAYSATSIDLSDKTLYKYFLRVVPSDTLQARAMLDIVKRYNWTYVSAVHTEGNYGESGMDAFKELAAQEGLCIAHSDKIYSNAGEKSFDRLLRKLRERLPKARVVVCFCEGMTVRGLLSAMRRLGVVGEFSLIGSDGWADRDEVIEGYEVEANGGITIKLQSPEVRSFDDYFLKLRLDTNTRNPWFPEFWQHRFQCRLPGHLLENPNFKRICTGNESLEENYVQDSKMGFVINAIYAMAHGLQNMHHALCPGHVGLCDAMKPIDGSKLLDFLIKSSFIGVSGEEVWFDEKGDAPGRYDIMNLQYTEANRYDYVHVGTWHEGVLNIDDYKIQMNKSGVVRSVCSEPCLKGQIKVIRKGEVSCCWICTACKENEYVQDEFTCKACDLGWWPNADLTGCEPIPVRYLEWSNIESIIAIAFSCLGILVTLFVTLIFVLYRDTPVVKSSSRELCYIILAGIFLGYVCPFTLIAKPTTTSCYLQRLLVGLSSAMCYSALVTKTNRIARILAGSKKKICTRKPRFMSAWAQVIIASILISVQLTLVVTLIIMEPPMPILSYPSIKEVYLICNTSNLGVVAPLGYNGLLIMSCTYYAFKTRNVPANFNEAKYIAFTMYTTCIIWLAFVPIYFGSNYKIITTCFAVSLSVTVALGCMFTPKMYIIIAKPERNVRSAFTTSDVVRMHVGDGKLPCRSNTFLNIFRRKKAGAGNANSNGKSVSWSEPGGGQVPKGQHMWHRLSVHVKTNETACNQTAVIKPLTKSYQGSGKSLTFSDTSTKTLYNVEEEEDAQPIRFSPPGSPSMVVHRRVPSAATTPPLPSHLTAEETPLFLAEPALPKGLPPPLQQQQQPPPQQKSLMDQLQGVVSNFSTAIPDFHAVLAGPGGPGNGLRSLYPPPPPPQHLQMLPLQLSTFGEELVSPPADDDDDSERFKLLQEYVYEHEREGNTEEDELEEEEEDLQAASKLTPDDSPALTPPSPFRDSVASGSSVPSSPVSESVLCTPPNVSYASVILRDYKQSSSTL
Procedure, shortened: (§2)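 Ca2+ assays on human mGlu1, mGlu3, mGlu5, mGlu7 or mGlu8 receptors, each expressed in HEK293 cells; compound tested at 10 μM for agonist and antagonist activity.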

[5] = target: Metabotropic glutamate receptor 3 (Homo sapiens) (UniProt Q14832); test: Agonist activity at human mGlu 3 expressed in HEK293 cells at 10 uM by Ca+2 assay; format: functional, cell-based; procedure, shortened: as §2
Chain of Metabotropic glutamate receptor 3 (Homo sapiens) (Q14832 23-879 limits assumed): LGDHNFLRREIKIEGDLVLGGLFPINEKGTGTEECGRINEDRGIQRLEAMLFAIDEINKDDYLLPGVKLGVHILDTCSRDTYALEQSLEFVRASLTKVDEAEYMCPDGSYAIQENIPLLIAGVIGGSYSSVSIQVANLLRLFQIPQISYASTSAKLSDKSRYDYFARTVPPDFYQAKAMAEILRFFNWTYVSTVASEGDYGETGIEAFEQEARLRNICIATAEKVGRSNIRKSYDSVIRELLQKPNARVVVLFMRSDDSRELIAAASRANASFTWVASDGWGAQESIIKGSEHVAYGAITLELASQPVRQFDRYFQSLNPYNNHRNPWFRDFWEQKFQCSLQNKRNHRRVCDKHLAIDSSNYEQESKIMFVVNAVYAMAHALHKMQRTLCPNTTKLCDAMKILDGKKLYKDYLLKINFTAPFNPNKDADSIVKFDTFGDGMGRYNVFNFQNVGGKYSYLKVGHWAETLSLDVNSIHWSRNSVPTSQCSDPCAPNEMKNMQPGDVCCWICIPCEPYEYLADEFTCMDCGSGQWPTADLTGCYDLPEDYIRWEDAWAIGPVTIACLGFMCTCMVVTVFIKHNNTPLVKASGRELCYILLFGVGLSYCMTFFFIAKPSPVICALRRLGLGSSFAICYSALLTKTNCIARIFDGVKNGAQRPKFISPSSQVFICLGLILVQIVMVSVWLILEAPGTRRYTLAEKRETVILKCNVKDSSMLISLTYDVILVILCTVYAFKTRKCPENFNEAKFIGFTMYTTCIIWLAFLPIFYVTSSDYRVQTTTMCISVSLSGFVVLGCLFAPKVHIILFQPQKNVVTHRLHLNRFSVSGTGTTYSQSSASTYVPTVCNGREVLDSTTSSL

[6] = target: Metabotropic glutamate receptor 5 (Homo sapiens) (UniProt P41594); test: Agonist activity at human mGlu 5 expressed in HEK293 cells at 10 uM by Ca+2 assay; format: functional, cell-based; procedure, shortened: as §2
Chain of Metabotropic glutamate receptor 5 (Homo sapiens) (P41594 21-1212 limits assumed): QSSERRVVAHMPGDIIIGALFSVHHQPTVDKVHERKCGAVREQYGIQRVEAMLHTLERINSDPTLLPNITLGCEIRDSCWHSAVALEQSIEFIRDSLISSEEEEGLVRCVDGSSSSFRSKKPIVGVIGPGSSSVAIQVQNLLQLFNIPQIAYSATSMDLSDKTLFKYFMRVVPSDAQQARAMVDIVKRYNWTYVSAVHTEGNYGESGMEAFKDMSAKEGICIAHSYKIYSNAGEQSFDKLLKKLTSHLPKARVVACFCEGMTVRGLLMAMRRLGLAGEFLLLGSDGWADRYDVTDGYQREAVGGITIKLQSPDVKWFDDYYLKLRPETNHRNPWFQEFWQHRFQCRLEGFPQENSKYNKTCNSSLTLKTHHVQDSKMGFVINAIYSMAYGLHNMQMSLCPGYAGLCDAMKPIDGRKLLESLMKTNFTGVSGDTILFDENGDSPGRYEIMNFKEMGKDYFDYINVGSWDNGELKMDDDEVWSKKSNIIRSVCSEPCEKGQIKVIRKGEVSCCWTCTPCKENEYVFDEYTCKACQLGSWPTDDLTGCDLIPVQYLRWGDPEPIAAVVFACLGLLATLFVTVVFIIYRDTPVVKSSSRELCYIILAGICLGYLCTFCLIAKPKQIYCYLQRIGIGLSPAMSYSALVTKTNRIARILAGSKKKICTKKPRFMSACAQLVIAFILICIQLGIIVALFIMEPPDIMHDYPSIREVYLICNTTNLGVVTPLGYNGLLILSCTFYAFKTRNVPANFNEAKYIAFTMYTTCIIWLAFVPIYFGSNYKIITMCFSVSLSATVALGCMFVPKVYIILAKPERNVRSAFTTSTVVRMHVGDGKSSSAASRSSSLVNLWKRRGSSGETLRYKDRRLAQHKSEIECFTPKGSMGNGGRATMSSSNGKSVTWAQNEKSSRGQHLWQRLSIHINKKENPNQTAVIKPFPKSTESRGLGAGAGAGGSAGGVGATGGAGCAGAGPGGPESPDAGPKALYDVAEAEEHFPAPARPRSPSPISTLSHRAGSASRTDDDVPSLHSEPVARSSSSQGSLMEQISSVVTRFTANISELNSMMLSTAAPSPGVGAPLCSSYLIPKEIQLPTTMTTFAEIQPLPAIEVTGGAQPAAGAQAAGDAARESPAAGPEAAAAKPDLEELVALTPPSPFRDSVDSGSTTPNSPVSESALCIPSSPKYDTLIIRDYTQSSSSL

[7] = target: Metabotropic glutamate receptor 8 (Homo sapiens) (UniProt O00222); test: Agonist activity at human mGlu 8 expressed in HEK293 cells at 10 uM by Ca+2 assay; format: functional, cell-based; procedure, shortened: as §2
[8] = target: Metabotropic glutamate receptor 4 (Homo sapiens) (UniProt Q14833); test: Agonist activity at human mGlu 4 expressed in L929 cells assessed as [35S]GTPgammaS binding by liquid scintillation counting; format: functional, cell-based
Chain of Metabotropic glutamate receptor 4 (Homo sapiens) (Q14833 whole entry): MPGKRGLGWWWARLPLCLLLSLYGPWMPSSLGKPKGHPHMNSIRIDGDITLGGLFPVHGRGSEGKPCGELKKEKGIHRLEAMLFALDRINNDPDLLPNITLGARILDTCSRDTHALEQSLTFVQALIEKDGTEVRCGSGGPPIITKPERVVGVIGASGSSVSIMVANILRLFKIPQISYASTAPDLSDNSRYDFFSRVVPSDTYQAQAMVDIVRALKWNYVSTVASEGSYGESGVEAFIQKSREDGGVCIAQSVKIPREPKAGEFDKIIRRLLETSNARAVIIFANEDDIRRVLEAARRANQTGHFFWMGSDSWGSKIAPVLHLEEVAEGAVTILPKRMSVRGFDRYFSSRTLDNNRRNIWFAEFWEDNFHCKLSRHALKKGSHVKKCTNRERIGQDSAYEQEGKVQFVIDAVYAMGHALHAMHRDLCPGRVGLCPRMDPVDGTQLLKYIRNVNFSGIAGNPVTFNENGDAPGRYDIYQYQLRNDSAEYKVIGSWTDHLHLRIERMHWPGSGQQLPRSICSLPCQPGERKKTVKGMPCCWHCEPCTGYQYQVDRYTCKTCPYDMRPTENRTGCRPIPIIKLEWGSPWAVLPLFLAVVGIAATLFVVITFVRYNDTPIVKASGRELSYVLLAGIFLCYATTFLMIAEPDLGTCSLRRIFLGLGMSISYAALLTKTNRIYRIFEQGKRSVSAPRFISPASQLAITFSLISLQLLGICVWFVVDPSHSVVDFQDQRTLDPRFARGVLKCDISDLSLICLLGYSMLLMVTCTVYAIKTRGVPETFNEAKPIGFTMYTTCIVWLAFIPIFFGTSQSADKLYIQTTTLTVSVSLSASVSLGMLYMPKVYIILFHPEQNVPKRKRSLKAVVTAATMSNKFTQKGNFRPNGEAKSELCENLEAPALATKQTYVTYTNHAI
Procedure, shortened: (§3)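 [35S]GTPγS functional assays on human mGlu4 or rat mGlu6 receptors expressed in L929 or CHO cells; agonist and antagonist modes tested at 10 μM.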

[9] = target: Metabotropic glutamate receptor 6 (Rattus norvegicus) (UniProt P35349); test: Agonist activity at rat mGlu 6 expressed in CHO cells assessed as [35S]GTPgammaS binding by liquid scintillation counting; format: functional, cell-based; procedure, shortened: as §3
Chain of Metabotropic glutamate receptor 6 (Rattus norvegicus) (P35349 whole entry): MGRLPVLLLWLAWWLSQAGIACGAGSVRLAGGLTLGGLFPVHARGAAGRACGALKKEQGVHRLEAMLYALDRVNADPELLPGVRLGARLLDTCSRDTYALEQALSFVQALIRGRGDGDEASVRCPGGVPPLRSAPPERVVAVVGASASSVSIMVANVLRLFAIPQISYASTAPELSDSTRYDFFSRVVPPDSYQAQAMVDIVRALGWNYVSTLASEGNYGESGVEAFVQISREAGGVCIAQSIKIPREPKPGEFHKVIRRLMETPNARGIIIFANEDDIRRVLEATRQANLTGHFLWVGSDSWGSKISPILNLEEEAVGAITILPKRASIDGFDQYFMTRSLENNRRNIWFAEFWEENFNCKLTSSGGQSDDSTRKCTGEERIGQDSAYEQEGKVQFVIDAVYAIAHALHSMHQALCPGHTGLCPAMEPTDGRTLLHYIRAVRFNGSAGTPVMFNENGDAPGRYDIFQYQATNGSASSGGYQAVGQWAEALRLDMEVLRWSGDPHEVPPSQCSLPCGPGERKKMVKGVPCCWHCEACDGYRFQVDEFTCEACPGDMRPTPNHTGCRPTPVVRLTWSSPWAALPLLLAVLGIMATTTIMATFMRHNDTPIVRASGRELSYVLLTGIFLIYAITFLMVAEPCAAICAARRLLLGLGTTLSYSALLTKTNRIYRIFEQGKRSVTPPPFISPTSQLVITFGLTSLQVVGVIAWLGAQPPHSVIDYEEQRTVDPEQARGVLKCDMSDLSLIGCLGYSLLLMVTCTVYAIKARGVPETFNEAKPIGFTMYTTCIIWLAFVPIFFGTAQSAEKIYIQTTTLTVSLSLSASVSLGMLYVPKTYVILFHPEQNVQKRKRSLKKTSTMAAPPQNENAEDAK

[10] = Tmax in Sprague-Dawley rat at 10 mg/kg, po; format: ADME, organism-based; set-up: dose 10 mg/kg, route oral; conditions: in vivo
Procedure, shortened: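 Rat pharmacokinetics in Sprague−Dawley rats: oral 10 mg/kg and intravenous 1.25 mg/kg, formulated in 20% HP-β-CD at pH 4. Plasma profiles used for Cmax, tmax, AUC0−inf and t1/2. Reported as geometric means of at least two runs ± SEM.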

[11] = AUC (0 to infinity) in Sprague-Dawley rat at 10 mg/kg, po; format: ADME, organism-based; set-up: time infinity, dose 10 mg/kg, route oral; conditions: plasma
Procedure, shortened: (§4)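 Male Sprague-Dawley rats given 10 mg/kg orally and/or 1.25 mg/kg intravenously; compound formulated in 20% HP-β-CD at pH 4. Cmax, tmax, AUC0−inf, t1/2, clearance and oral bioavailability F derived from plasma levels; geometric mean of at least two runs ± SEM.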

[12] = Half life in Sprague-Dawley rat at 10 mg/kg, po; format: ADME, organism-based; set-up: dose 10 mg/kg, route oral; conditions: in vivo; procedure, shortened: as §4
[13] = Drug uptake in Sprague-Dawley rat brain at 10 mg/kg, po after 1 hr; format: ADME, organism-based; set-up: dose 10 mg/kg, route oral; conditions: read-out: Drug uptake
[14] = Drug uptake in Sprague-Dawley rat brain at 10 mg/kg, po after 2 hrs; format: ADME, organism-based; set-up: dose 10 mg/kg, route oral; conditions: read-out: Drug uptake
[15] = Drug uptake in Sprague-Dawley rat brain at 10 mg/kg, po after 4 hrs; format: ADME, organism-based; set-up: dose 10 mg/kg, route oral; conditions: read-out: Drug uptake
[16] = Plasma concentration in Sprague-Dawley rat at 10 mg/kg, po after 1 hr; format: ADME, organism-based; set-up: dose 10 mg/kg, route oral
[17] = Plasma concentration in Sprague-Dawley rat at 10 mg/kg, po after 2 hrs; format: ADME, organism-based; set-up: dose 10 mg/kg, route oral
[18] = Plasma concentration in Sprague-Dawley rat at 10 mg/kg, po after 4 hrs; format: ADME, organism-based; set-up: dose 10 mg/kg, route oral
Procedure, shortened: (§5)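 Oral dosing of Sprague−Dawley rats at 10 mg/kg, compound in 20% HP-β-CD at pH 4. Brain (ng/g) and plasma (ng/mL) concentrations sampled at the indicated time; brain-to-plasma ratio calculated. Geometric mean of at least two runs ± SEM.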

[19] = Ratio of drug level in brain to plasma of Sprague-Dawley rat at 10 mg/kg, po after 1 hr; format: ADME, organism-based; set-up: dose 10 mg/kg, route oral; conditions: read-out: BPR; procedure, shortened: as §5
[20] = Ratio of drug level in brain to plasma of Sprague-Dawley rat at 10 mg/kg, po after 2 hrs; format: ADME, organism-based; set-up: dose 10 mg/kg, route oral; conditions: read-out: BPR; procedure, shortened: as §5
[21] = Ratio of drug level in brain to plasma of Sprague-Dawley rat at 10 mg/kg, po after 4 hrs; format: ADME, organism-based; set-up: dose 10 mg/kg, route oral; conditions: brain and plasma, read-out: BPR; procedure, shortened: as §5
[22] = target: Metabotropic glutamate receptor 1 (Homo sapiens) (UniProt Q13255); test: Antagonist activity at human mGlu 1 expressed in HEK293 cells at 10 uM by Ca+2 assay; format: functional, cell-based; procedure, shortened: as §2
[23] = target: Metabotropic glutamate receptor 3 (Homo sapiens) (UniProt Q14832); test: Antagonist activity at human mGlu 3 expressed in HEK293 cells at 10 uM by Ca+2 assay; format: functional, cell-based; procedure, shortened: as §2
[24] = target: Metabotropic glutamate receptor 5 (Homo sapiens) (UniProt P41594); test: Antagonist activity at human mGlu 5 expressed in HEK293 cells at 10 uM by Ca+2 assay; format: functional, cell-based; procedure, shortened: as §2
[25] = target: T1, Metabotropic glutamate receptor 7 (Homo sapiens, UniProt Q14831); test: Antagonist activity at human mGlu 7 expressed in HEK293 cells at 10 uM by Ca+2 assay; format: functional, cell-based; procedure, shortened: as §2
[26] = target: Metabotropic glutamate receptor 8 (Homo sapiens) (UniProt O00222); test: Antagonist activity at human mGlu 8 expressed in HEK293 cells at 10 uM by Ca+2 assay; format: functional, cell-based; procedure, shortened: as §2
[27] = target: Metabotropic glutamate receptor 4 (Homo sapiens) (UniProt Q14833); test: Antagonist activity at human mGlu 4 expressed in L929 cells assessed inhibition of [35S]GTPgammaS binding by liquid scintillation counting; format: functional, cell-based; procedure, shortened: as §3
[28] = target: Metabotropic glutamate receptor 6 (Rattus norvegicus) (UniProt P35349); test: Antagonist activity at rat mGlu 6 expressed in CHO cells assessed as inhibition of [35S]GTPgammaS binding by liquid scintillation counting; format: functional, cell-based; procedure, shortened: as §3
Rattus norvegicus [29] = test: Effect on sleep-wake cycle in Sprague-Dawley rat EEG model assessed as change in intermediate state at 10 mg/kg, po measured up to 20 hrs relative to control; format: functional, organism-based; set-up: dose 10 mg/kg
Procedure, shortened: (§6)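 Male Sprague-Dawley rats (250–300 g) implanted with EEG/EMG/EOG electrodes, 12 h light/dark cycle, n = 8 per group. Baseline 20 h recording after oral saline, then 20 h after oral 10 mg/kg or vehicle (20% CD + 2H2T). 2 s epochs scored into AW, PW, preREM, REM, lSWS, dSWS and averaged per 30 min. Latencies and transitions analysed; Wilcoxon−Mann−Whitney test vs vehicle.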

Rattus norvegicus [30] = test: Effect on sleep-wake cycle in Sprague-Dawley rat EEG model assessed as change in passive wake at 10 mg/kg, po measured up to 20 hrs relative to control; format: functional, organism-based; set-up: dose 10 mg/kg; procedure, shortened: as §6
Rattus norvegicus [31] = test: Effect on sleep-wake cycle in Sprague-Dawley rat EEG model assessed as change in active wake at 10 mg/kg, po measured up to 20 hrs relative to control; format: functional, organism-based; set-up: dose 10 mg/kg; procedure, shortened: as §6
Rattus norvegicus [32] = test: Effect on sleep-wake cycle in Sprague-Dawley rat EEG model assessed as increase in REM sleep onset latency at 10 mg/kg, po measured up to 2 hrs relative to control; format: functional, organism-based; set-up: dose 10 mg/kg; procedure, shortened: as §6
Rattus norvegicus [33] = test: Effect on sleep-wake cycle in Sprague-Dawley rat EEG model assessed as change in sleep variables at 10 mg/kg, po measured up to 20 hrs relative to control; format: functional, organism-based; set-up: dose 10 mg/kg; procedure, shortened: as §6
[34] = target: T1, Metabotropic glutamate receptor 7; test: Agonist activity at human mGlu 7 expressed in HEK293 cells at 10 uM by Ca+2 assay; format: functional, cell-based; procedure, shortened: as §2
[35] = Cmax in Sprague-Dawley rat at 10 mg/kg, po; format: ADME, organism-based; set-up: dose 10 mg/kg, route oral; conditions: in vivo; procedure, shortened: as §4
Rattus norvegicus [36] = test: Effect on sleep-wake cycle in Sprague-Dawley rat EEG model assessed as suppression of REM sleep at 10 mg/kg, po measured up to 2 hrs relative to control; format: functional; procedure, shortened: as §6
Rattus norvegicus [37] = test: Effect on sleep-wake cycle in Sprague-Dawley rat EEG model assessed as change in light sleep at 10 mg/kg, po measured up to 20 hrs relative to control; format: functional, organism-based; set-up: dose 10 mg/kg; procedure, shortened: as §6
Rattus norvegicus [38] = test: Effect on sleep-wake cycle in Sprague-Dawley rat EEG model assessed as change in deep sleep at 10 mg/kg, po measured up to 20 hrs relative to control; format: functional, organism-based; set-up: dose 10 mg/kg; procedure, shortened: as §6
Rattus norvegicus [39] = test: Effect on sleep-wake cycle in Sprague-Dawley rat EEG model assessed as effect on different vigilance states at 10 mg/kg, po measured up to 20 hrs relative to control; format: functional, organism-based; set-up: dose 10 mg/kg; procedure, shortened: as §6
Rattus norvegicus [40] = test: Effect on sleep-wake cycle in Sprague-Dawley rat EEG model assessed as change in transition from sleep states toward waking at 10 mg/kg, po measured up to 20 hrs relative to control; format: functional, organism-based; set-up: dose 10 mg/kg; procedure, shortened: as §6

FC(F)(F)Cc1cnc2c(Cl)c(-c3cc(Cl)c4[nH]ccc4c3)ccn12 gave an Emax [1] of 217%, a metabolised at 0.25 h, 5 µM [2] of 10% and a metabolised at 0.25 h, 5 µM [3] of 21%. For the same molecule, the Activity [4] was “inactive”, the Activity [5] was “inactive” and the Activity [6] was “inactive”. The Activity [7] was “inactive”, the Activity [8] was “inactive” and the Activity [9] was “inactive”. The Tmax [10] was 0.8 h, the AUC(0-inf) [11] was 1980 ng·h/mL and the half-life [12] was 2 h. It also gave a concentration at 1 h [13] of 538 ng/g, a concentration at 2 h [14] of 441 ng/g and a concentration at 4 h [15] of 126 ng/g. The concentration at 1 h [16] was 414 ng/mL, the concentration at 2 h [17] was 364 ng/mL and the concentration at 4 h [18] was 168 ng/mL. It also gave a Kp at 1 h [19] of 1.3, a Kp at 2 h [20] of 1.2 and a Kp at 4 h [21] of 0.8. The Activity [22] was “inactive”, the Activity [23] was “inactive” and the Activity [24] was “inactive”. The Activity [25] was “inactive”, the Activity [26] was “inactive” and the Activity [27] was “inactive”. The Activity [28] was “inactive”, the Activity (Rattus norvegicus [29]) was “inactive” and the Activity (Rattus norvegicus [30]) was “inactive”. For the same molecule, the Activity (Rattus norvegicus [31]) was “inactive”, the Activity (Rattus norvegicus [32]) was “Active” and the Activity (Rattus norvegicus [33]) was “inactive”. The Activity [34] was “inactive”, the Cmax [35] was 534 ng/mL and the Activity (Rattus norvegicus [36]) was 57%. The Activity (Rattus norvegicus [37]) was “inactive”, the Activity (Rattus norvegicus [38]) was “inactive” and the Activity (Rattus norvegicus [39]) was “inactive”. The Activity (Rattus norvegicus [40]) was “inactive”.
